ChEMBL document CHEMBL5058577, “EUbOPEN Chemogenomics Library 2 (Multiplex)” (2022)

System: U2OS
Test: Multiplex assay against U2OS
Format: toxicity, cell-based
Details: human
Outline: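 Live cells were stained at seeding with Hoechst33342, BioTracker Green Microtubule Cytoskeleton Dye, MitoTracker Red and Annexin V Alexa Fluor 680, then imaged on a CQ1 microscope at 37°C and 5% CO2 after compound addition. CellPathfinder machine-learning gating split cells into Hoechst high-intensity objects or normal cells. Normal cells were split into healthy, pyknosed or fragmented nuclei, and pyknosed cells into mitotic or apoptotic. Tubulin, mitochondrial-mass and membrane-permeability phenotypes are per cents of healthy-nucleus cells.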

[1] = 12 h, 1 µM, compound concentration 1 uM, replicate 1
[2] = 12 h, 1 µM, compound concentration 1 uM, replicate 2
[3] = 12 h, 10 µM, compound concentration 10 uM, replicate 1
[4] = 12 h, 10 µM, compound concentration 10 uM, replicate 2
[5] = 24 h, 1 µM, compound concentration 1 uM, replicate 1
[6] = 24 h, 1 µM, compound concentration 1 uM, replicate 2
[7] = 24 h, 10 µM, compound concentration 10 uM, replicate 1
[8] = 24 h, 10 µM, compound concentration 10 uM, replicate 2
[9] = 48 h, 1 µM, compound concentration 1 uM, replicate 1
[10] = 48 h, 1 µM, compound concentration 1 uM, replicate 2
[11] = 48 h, 10 µM, compound concentration 10 uM, replicate 1
[12] = 48 h, 10 µM, compound concentration 10 uM, replicate 2

## Cc1c(Cc2ccc3ccccc3n2)c2cc(F)ccc2n1CC(=O)O [TIMAPIPRANT]
[1]
  Population Apoptotic (%): 84%
  Population Fragmented Nuclei (%): 21%
  Population Healthy Nuclei (%): 69%
  Population Hoechst High Intensity Objects (%): 2%
  Population Membrane Permeable-Phenotype (%): 3%
  Population Mitochondria Different-Phenotype (%): 1%
  Population Mitotic Cells (%): 16%
  Population Normal (%): 97%
  Population Pyknosed Nuclei (%): 8%
  Population Tubulin-Different-Phenotype (%): 1%
  Total Cell Count: 298
[2]
  Population Apoptotic (%): 83%
  Population Fragmented Nuclei (%): 22%
  Population Healthy Nuclei (%): 70%
  Population Hoechst High Intensity Objects (%): 1%
  Population Membrane Permeable-Phenotype (%): 4%
  Population Mitochondria Different-Phenotype (%): 4%
  Population Normal (%): 98%
  Population Pyknosed Nuclei (%): 6%
  Population Tubulin-Different-Phenotype (%): 3%
  Total Cell Count: 94
[3]
  Population Apoptotic (%): 75%
  Population Fragmented Nuclei (%): 30%
  Population Healthy Nuclei (%): 62%
  Population Hoechst High Intensity Objects (%): 2%
  Population Membrane Permeable-Phenotype (%): 4%
  Population Mitochondria Different-Phenotype (%): 1%
  Population Mitotic Cells (%): 25%
  Population Normal (%): 97%
  Population Pyknosed Nuclei (%): 6%
  Population Tubulin-Different-Phenotype (%): 2%
  Total Cell Count: 244
[4]
  Population Apoptotic (%): 68%
  Population Fragmented Nuclei (%): 12%
  Population Healthy Nuclei (%): 75%
  Population Hoechst High Intensity Objects (%): 0%
  Population Membrane Permeable-Phenotype (%): 6%
  Population Mitochondria Different-Phenotype (%): 3%
  Population Mitotic Cells (%): 31%
  Population Normal (%): 99%
  Population Pyknosed Nuclei (%): 12%
  Population Tubulin-Different-Phenotype (%): 3%
  Total Cell Count: 132
[5]
  Population Apoptotic (%): 96%
  Population Fragmented Nuclei (%): 18%
  Population Healthy Nuclei (%): 73%
  Population Hoechst High Intensity Objects (%): 1%
  Population Membrane Permeable-Phenotype (%): 6%
  Population Mitochondria Different-Phenotype (%): 3%
  Population Mitotic Cells (%): 3%
  Population Normal (%): 98%
  Population Pyknosed Nuclei (%): 7%
  Population Tubulin-Different-Phenotype (%): 4%
  Total Cell Count: 371
[6]
  Population Apoptotic (%): 100%
  Population Fragmented Nuclei (%): 19%
  Population Membrane Permeable-Phenotype (%): 7%
  Population Mitochondria Different-Phenotype (%): 2%
  Population Mitotic Cells (%): 0%
  Population Tubulin-Different-Phenotype (%): 3%
  Total Cell Count: 117
[7]
  Population Apoptotic (%): 94%
  Population Fragmented Nuclei (%): 26%
  Population Healthy Nuclei (%): 66%
  Population Hoechst High Intensity Objects (%): 1%
  Population Membrane Permeable-Phenotype (%): 6%
  Population Mitochondria Different-Phenotype (%): 2%
  Population Mitotic Cells (%): 5%
  Population Normal (%): 98%
  Population Pyknosed Nuclei (%): 6%
  Population Tubulin-Different-Phenotype (%): 3%
  Total Cell Count: 278
[8]
  Population Apoptotic (%): 72%
  Population Fragmented Nuclei (%): 18%
  Population Healthy Nuclei (%): 74%
  Population Hoechst High Intensity Objects (%): 0%
  Population Membrane Permeable-Phenotype (%): 8%
  Population Mitotic Cells (%): 27%
  Population Normal (%): 100%
  Population Pyknosed Nuclei (%): 7%
  Total Cell Count: 152
[9]
  Population Apoptotic (%): 88%
  Population Fragmented Nuclei (%): 16%
  Population Healthy Nuclei (%): 77%
  Population Hoechst High Intensity Objects (%): 1%
  Population Membrane Permeable-Phenotype (%): 4%
  Population Mitochondria Different-Phenotype (%): 3%
  Population Mitotic Cells (%): 11%
  Population Normal (%): 98%
  Population Pyknosed Nuclei (%): 6%
  Population Tubulin-Different-Phenotype (%): 3%
  Total Cell Count: 536
[10]
  Population Apoptotic (%): 90%
  Population Fragmented Nuclei (%): 22%
  Population Healthy Nuclei (%): 71%
  Population Hoechst High Intensity Objects (%): 2%
  Population Membrane Permeable-Phenotype (%): 12%
  Population Mitochondria Different-Phenotype (%): 5%
  Population Mitotic Cells (%): 10%
  Population Normal (%): 97%
  Population Tubulin-Different-Phenotype (%): 6%
  Total Cell Count: 168
[11]
  Population Apoptotic (%): 100%
  Population Fragmented Nuclei (%): 19%
  Population Healthy Nuclei (%): 74%
  Population Hoechst High Intensity Objects (%): 0%
  Population Membrane Permeable-Phenotype (%): 3%
  Population Mitochondria Different-Phenotype (%): 1%
  Population Mitotic Cells (%): 0%
  Population Normal (%): 99%
  Population Pyknosed Nuclei (%): 6%
  Population Tubulin-Different-Phenotype (%): 1%
  Total Cell Count: 392
[12]
  Population Apoptotic (%): 92%
  Population Fragmented Nuclei (%): 13%
  Population Healthy Nuclei (%): 80%
  Population Hoechst High Intensity Objects (%): 2%
  Population Membrane Permeable-Phenotype (%): 5%
  Population Mitochondria Different-Phenotype (%): 3%
  Population Mitotic Cells (%): 7%
  Population Normal (%): 97%
  Population Tubulin-Different-Phenotype (%): 3%
  Total Cell Count: 204
